One block for each molecule: values may come before it.
Legend:
P450 2W1 [1] = biological target: T1, P450 2W1 (Homo sapiens, UniProt Q8TAV3); assay: Preliminary incubation with P450 2W1, products by HPLC-UV; format: in vitro ADME; details: recombinant human P450 2W1
T1 sequence (Q8TAV3 23-490): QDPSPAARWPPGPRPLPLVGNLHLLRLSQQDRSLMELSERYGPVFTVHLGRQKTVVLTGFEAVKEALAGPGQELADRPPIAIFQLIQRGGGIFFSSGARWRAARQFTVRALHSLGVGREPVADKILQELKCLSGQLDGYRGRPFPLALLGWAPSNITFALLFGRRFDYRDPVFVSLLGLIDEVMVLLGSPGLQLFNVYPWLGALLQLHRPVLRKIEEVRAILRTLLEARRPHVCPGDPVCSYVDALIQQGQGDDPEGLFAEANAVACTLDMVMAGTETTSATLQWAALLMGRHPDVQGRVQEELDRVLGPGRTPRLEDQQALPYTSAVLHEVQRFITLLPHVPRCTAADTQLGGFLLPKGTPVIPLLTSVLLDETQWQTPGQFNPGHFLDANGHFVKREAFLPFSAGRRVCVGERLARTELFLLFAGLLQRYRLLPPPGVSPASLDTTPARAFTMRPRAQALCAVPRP
Summary of the method: (§1)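 Recombinant human P450 at 0.3–0.8 μM, either in E. coli membranes or purified and reconstituted with 2-fold excess NADPH-P450 reductase plus 30 μM DLPC. Substrate 100 μM with NADPH-generating system in 0.10 M potassium phosphate, pH 7.4; 37 °C for 30–60 min. Extracted into 2 volumes CH2Cl2, residue taken up in CH3CN. Read by C18 HPLC with photodiode-array UV, acetonitrile/water gradient containing 0.5% formic acid.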

P450 2S1 = biological target: T2, P450 2S1 (Homo sapiens, UniProt Q96SQ9); assay: Preliminary incubation with P450 2S1, products by HPLC-UV; format: in vitro ADME; details: recombinant human P450 2S1
T2 sequence (Q96SQ9 1-504): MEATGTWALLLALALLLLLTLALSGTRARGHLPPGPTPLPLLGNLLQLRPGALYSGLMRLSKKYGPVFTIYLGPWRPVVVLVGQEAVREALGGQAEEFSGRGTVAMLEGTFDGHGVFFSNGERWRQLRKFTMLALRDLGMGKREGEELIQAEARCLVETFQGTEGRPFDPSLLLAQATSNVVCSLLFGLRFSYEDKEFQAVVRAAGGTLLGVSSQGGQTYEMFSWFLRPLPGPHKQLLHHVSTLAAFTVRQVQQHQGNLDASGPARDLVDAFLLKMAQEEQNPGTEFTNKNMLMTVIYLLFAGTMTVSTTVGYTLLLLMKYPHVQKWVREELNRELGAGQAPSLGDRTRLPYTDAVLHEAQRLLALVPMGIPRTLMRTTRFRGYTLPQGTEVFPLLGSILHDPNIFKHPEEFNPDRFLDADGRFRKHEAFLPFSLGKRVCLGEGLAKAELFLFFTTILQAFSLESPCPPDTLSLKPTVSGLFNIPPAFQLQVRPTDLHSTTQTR
Summary of the method: as §1

P450 2W1 [2] = biological target: T1, P450 2W1; assay: Steady-state kinetics of P450 2W1-catalyzed oxidation; format: in vitro ADME
Summary of the method: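 Same P450 and NADPH-generating levels as qualitative incubations, in 0.10 M phosphate, pH 7.4. Substrate 0–200 μM, in duplicate, at 37 °C. With 2W1: 10 min (dimethoxyphenyl substrate) or 15 min (aminophenyl substrate); with 1A1: 15 and 25 min respectively. CH2Cl2 quench, benzothiazole internal standard added, extract quantified by HPLC-UV. Km and kcat from nonlinear regression.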

P450 1A1 = biological target: T3, P450 1A1 (Homo sapiens, UniProt P04798); assay: Steady-state kinetics of P450 1A1-catalyzed oxidation; format: in vitro ADME; details: oxidation of 5F 203 to form 8a
T3 sequence (P04798 1-512): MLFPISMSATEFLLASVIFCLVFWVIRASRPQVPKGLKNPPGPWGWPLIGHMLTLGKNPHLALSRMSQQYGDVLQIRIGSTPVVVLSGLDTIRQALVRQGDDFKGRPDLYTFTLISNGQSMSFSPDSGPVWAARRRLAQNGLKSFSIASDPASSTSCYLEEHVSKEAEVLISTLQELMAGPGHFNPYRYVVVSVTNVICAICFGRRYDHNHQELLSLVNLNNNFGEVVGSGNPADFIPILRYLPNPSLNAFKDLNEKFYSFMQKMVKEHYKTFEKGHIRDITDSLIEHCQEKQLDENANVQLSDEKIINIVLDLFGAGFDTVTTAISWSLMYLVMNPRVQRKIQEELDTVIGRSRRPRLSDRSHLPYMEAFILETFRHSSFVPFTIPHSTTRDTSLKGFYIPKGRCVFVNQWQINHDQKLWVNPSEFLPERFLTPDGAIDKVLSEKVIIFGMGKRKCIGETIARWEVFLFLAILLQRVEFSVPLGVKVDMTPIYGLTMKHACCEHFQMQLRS

[3] = test system: P450 2W1, P450 1A1, or human liver microsomes; assay: GSH adduct formation from oxidation products; format: in vitro ADME; details: 5 mM GSH, 100 μM substrate, LC-MS
Summary of the method: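 P450 2W1 or 1A1 in E. coli membranes, or human liver microsomes pooled from ten donors, at 0.50 μM with 100 μM substrate, 5 mM GSH and 4 μg mL−1 catalase. Incubated 12–15 h at 37 °C, stopped with 2 volumes CH3CN; supernatant analysed by ESI+ LC-MS.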

MCF-7 cells = details: ref [12], [13]; cited from earlier work
MDA 468 cells = details: ref [12], [13]; cited from earlier work
IGROV-1 cells = details: ref [12], [13]; cited from earlier work
[4] = test system: colon, lung, and breast cancer cell lines; details: ref [19]; cited from earlier work
dGuo = dGuo adduct formation with synthetic 10; details: after Ac2O activation, 37 °C under argon 2 h, LC-MS m/z 524
[5] = Solubility in organic solvents; format: physicochemical; details: in CHCl3 and CH3OH
[6] = substrate: COc1ccc(-c2nc3cc(F)ccc3s2)cc1OC; assay: Steady-state kinetics of P450 1A1-catalyzed oxidation; format: in vitro ADME, human; details: other: P450 1A1, substrate GW 610, product 4c; pH 7.4; 37.0 °C
[7] = substrate: Cc1cc(-c2nc3cc(F)ccc3s2)ccc1N; assay: as above; format: in vitro ADME, human; details: pH 7.4, 37.0 °C
[8] = other: P450 1A1, substrate 5F 203, product 8a
[9] = other: P450 1A1, substrate 5F 203, product 8b

kcat (P450 2W1 [2]; P450 2W1, substrate GW 610, product 4c): 0.0633 ± 0.0067 s⁻¹
efficiency of P450 2W1 relative to P450 1A1 (P450 2W1 [2]; formation of 4c from GW 610): 5 fold
Km at 10 min (P450 2W1 [2]; human, pH 7.4, Km, P450 2W1, substrate GW 610, product 4c): 22 ± 7 µM
product formation on incubation with P450 2W1 (P450 2W1 [1]): Products were formed
product formation on incubation with P450 2S1 (P450 2S1): no products were observed
GSH conjugate formation [3]: detected
Molecule: COc1ccc(-c2nc3cc(F)ccc3s2)cc1OC [GW 610, 5-Fluoro-2-(3,4-dimethoxyphenyl)-benzothiazole]
GI50 [4]: < 0.1 nM

solubility [5]: very poor
Molecule: Cc1cc(-c2nc3cc(F)ccc3s2)ccc1NO [compound 10, 2-(4-Hydroxylamino-3-methylphenyl)-5-fluorobenzothiazole]
dGuo adduct formation (dGuo): consistent with a dGuo adduct of compound 10

The remaining lines, values behind:

Molecule: c1ccc(-c2nc3ccccc3s2)cc1 [2-phenylbenzothiazole, reference compound]
product formation on incubation with P450 2W1 (P450 2W1 [1]): No products were observed
product formation on incubation with P450 2S1 (P450 2S1): No products were observed

Molecule: Cc1cc(-c2nc3cc(F)ccc3s2)ccc1N [5F 203, 2-(4-Amino-3-methylphenyl)-5-fluorobenzothiazole]
kcat (P450 2W1 [2]; P450 2W1, substrate 5F 203, product 8a): 0.0158 ± 0.0017 s⁻¹
kcat (P450 2W1 [2]; P450 2W1, substrate 5F 203, product 10): 0.00933 ± 0.001 s⁻¹
Km at 15 min (P450 2W1 [2]; human, pH 7.4, Km, P450 2W1, substrate 5F 203, product 8a): 31 ± 11 µM
Km at 15 min (P450 2W1 [2]; human, pH 7.4, Km, P450 2W1, substrate 5F 203, product 10): 35 ± 12 µM
efficiency of P450 1A1 relative to P450 2W1 (P450 1A1): ~ 2 fold
product formation on incubation with P450 2W1 (P450 2W1 [1]): Products were formed
product formation on incubation with P450 2S1 (P450 2S1): no products were observed
GSH conjugate formation [3]: detected
GI50 (MCF-7 cells): < 1 nM
GI50 (MDA 468 cells): < 1 nM
GI50 (IGROV-1 cells): < 1 nM

B1: P450 1A1 (Homo sapiens) (protein)
chain: T3 sequence (P04798 1-512)
Km [6]: 10 ± 3 µM
kcat [6]: 0.00617 ± 0.0005 s⁻¹
kcat/Km [6]: 600 ± 167 M⁻¹ s⁻¹
Km [7, 8]: 32 ± 9 µM
kcat [7, 8]: 0.0283 ± 0.00333 s⁻¹
kcat/Km [7, 8]: 900 ± 333 M⁻¹ s⁻¹
Km [7, 9]: 29 ± 8 µM
kcat [7, 9]: 0.0517 ± 0.005 s⁻¹
kcat/Km [7, 9]: 1830 ± 500 M⁻¹ s⁻¹

Source: PMC3850770 (Chemical research in toxicology, 2012)
